Experimental data reported in PMC7867784 (Translational Lung Cancer Research, 2021).

Tested on: Japanese patients with RET-rearranged NSCLC
Assay: ALL-RET phase 1/2 trial: safety
Assay type: in vivo, human
In short: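 Adverse events were graded by NCI CTCAE v4.0, with causal relation to treatment recorded separately. Dose finding used a 3+3 de-escalation design with 3–6 patients per cohort. DLT was evaluated over the first 21-day cycle and defined as grade ≥4 thrombopenia, grade ≥3 febrile neutropenia, grade ≥4 neutropenia lasting ≥4 days, or grade ≥3 non-hematologic toxicity, with specified exceptions. Follow-up ran until January 2019.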

Compound: CCc1cc2c(cc1N1CCC(N3CCOCC3)CC1)C(C)(C)c1[nH]c3cc(C#N)ccc3c1C2=O [alectinib]
- grade 4 AEs (450 mg BID): no grade 4 AEs were observed
- Aspartate aminotransferase increase, any grade, number (total) (450 mg BID (N=28)): 9
- Aspartate aminotransferase increase, any grade, number [causally related] (450 mg BID (N=28)): 7
- Aspartate aminotransferase increase, any grade, percent (total) (450 mg BID (N=28)): 32.1%
- Aspartate aminotransferase increase, any grade, percent [causally related] (450 mg BID (N=28)): 25.0%
- Aspartate aminotransferase increase, grade 1–2, number (total) (450 mg BID (N=28)): 9
- Aspartate aminotransferase increase, grade 1–2, number [causally related] (450 mg BID (N=28)): 7
- Aspartate aminotransferase increase, grade 3, number (450 mg BID (N=28)): 0
- Aspartate aminotransferase increase, grade 4, number (450 mg BID (N=28)): 0
- Bilirubin increase, any grade, number (total) (450 mg BID (N=28)): 6 [6]
- Bilirubin increase, any grade, number [causally related] (450 mg BID (N=28)): 6 [6]
- Bilirubin increase, any grade, percent (450 mg BID (N=28)): 21.4%
- Bilirubin increase, grade 1–2, number (total) (450 mg BID (N=28)): 5 [5]
- Bilirubin increase, grade 1–2, number [causally related] (450 mg BID (N=28)): 5 [5]
- Bilirubin increase, grade 3, number (total) (450 mg BID (N=28)): 1 [1]
- Bilirubin increase, grade 3, number [causally related] (450 mg BID (N=28)): 1 [1]
- Bilirubin increase, grade 4, number (450 mg BID (N=28)): 0
- Constipation, any grade, number [causally related] (450 mg BID (N=28)): 12
- Constipation, any grade, percent (total) (450 mg BID (N=28)): 57.1%
- Constipation, any grade, percent [causally related] (450 mg BID (N=28)): 42.9%
- Constipation, grade 1–2, number (total) (450 mg BID (N=28)): 16
- Constipation, grade 1–2, number [causally related] (450 mg BID (N=28)): 12
- Constipation, grade 3, number (450 mg BID (N=28)): 0
- Constipation, grade 4, number (450 mg BID (N=28)): 0
- Creatine phosphokinase increase, any grade, number (total) (450 mg BID (N=28)): 13 [13]
- Creatine phosphokinase increase, any grade, number [causally related] (450 mg BID (N=28)): 13 [13]
- Creatine phosphokinase increase, any grade, percent (450 mg BID (N=28)): 46.4%
- Creatine phosphokinase increase, grade 1–2, number (total) (450 mg BID (N=28)): 12 [12]
- Creatine phosphokinase increase, grade 1–2, number [causally related] (450 mg BID (N=28)): 12 [12]
- Creatine phosphokinase increase, grade 3, number (total) (450 mg BID (N=28)): 1 [1]
- Creatine phosphokinase increase, grade 3, number [causally related] (450 mg BID (N=28)): 1 [1]
- Creatine phosphokinase increase, grade 4, number (450 mg BID (N=28)): 0
- Creatinine increase, any grade, number (total) (450 mg BID (N=28)): 8 [8]
- Creatinine increase, any grade, number [causally related] (450 mg BID (N=28)): 8 [8]
- Creatinine increase, any grade, percent (450 mg BID (N=28)): 28.6%
- Creatinine increase, grade 1–2, number (total) (450 mg BID (N=28)): 8 [8]
- Creatinine increase, grade 1–2, number [causally related] (450 mg BID (N=28)): 8 [8]
- Creatinine increase, grade 3, number (450 mg BID (N=28)): 0
- Creatinine increase, grade 4, number (450 mg BID (N=28)): 0
- Diarrhea, any grade, number (total) (450 mg BID (N=28)): 3
- Diarrhea, any grade, number [causally related] (450 mg BID (N=28)): 2
- Diarrhea, any grade, percent (total) (450 mg BID (N=28)): 10.7%
- Diarrhea, any grade, percent [causally related] (450 mg BID (N=28)): 7.1%
- Diarrhea, grade 1–2, number (total) (450 mg BID (N=28)): 2 [2]
- Diarrhea, grade 1–2, number [causally related] (450 mg BID (N=28)): 2 [2]
- Diarrhea, grade 3, number (total) (450 mg BID (N=28)): 1
- Diarrhea, grade 3, number [causally related] (450 mg BID (N=28)): 0
- Diarrhea, grade 4, number (450 mg BID (N=28)): 0
- Hyponatraemia, any grade, number (total) (450 mg BID (N=28)): 1 [1]
- Hyponatraemia, any grade, number [causally related] (450 mg BID (N=28)): 1 [1]
- Hyponatraemia, any grade, percent (450 mg BID (N=28)): 3.6%
- Hyponatraemia, grade 1–2, number (450 mg BID (N=28)): 0
- Hyponatraemia, grade 3, number (total) (450 mg BID (N=28)): 1 [1]
- Hyponatraemia, grade 3, number [causally related] (450 mg BID (N=28)): 1 [1]
- Hyponatraemia, grade 4, number (450 mg BID (N=28)): 0
- Neutropenia, any grade, number (total) (450 mg BID (N=28)): 1 [1]
- Neutropenia, any grade, number [causally related] (450 mg BID (N=28)): 1 [1]
- Neutropenia, any grade, percent (450 mg BID (N=28)): 3.6%
- Neutropenia, grade 1–2, number (450 mg BID (N=28)): 0
- Neutropenia, grade 3, number (total) (450 mg BID (N=28)): 1 [1]
- Neutropenia, grade 3, number [causally related] (450 mg BID (N=28)): 1 [1]
- Neutropenia, grade 4, number (450 mg BID (N=28)): 0
- Pneumonitis, any grade, percent (total) (450 mg BID (N=28)): 3.6%
- Pneumonitis, any grade, percent [causally related] (450 mg BID (N=28)): 0.0%
- Pneumonitis, grade 1–2, number (450 mg BID (N=28)): 0
- Pneumonitis, grade 3, number (total) (450 mg BID (N=28)): 1 [1]
- Pneumonitis, grade 3, number [causally related] (450 mg BID (N=28)): 1 [1]
- Pneumonitis, grade 4, number (450 mg BID (N=28)): 0
- Constipation, any grade, number (total) (450 mg BID (N=28; phase 1 N=3, phase 2 N=25)): 16
- dose reduction due to toxicity (450 mg BID, 28 patients): no patients required a dose reduction
- patients whose treatment was discontinued due to pneumonitis (450 mg BID, out of 28 patients): 1
- Alkaline phosphatase increase, any grade, number (total) (600 mg BID (N=6)): 2 [2]
- Alkaline phosphatase increase, any grade, number [causally related] (600 mg BID (N=6)): 2 [2]
- Alkaline phosphatase increase, any grade, percent (600 mg BID (N=6)): 33.3%
- Alkaline phosphatase increase, grade 1–2, number (total) (600 mg BID (N=6)): 1[1]
- Alkaline phosphatase increase, grade 1–2, number [causally related] (600 mg BID (N=6)): 1[1]
- Alkaline phosphatase increase, grade 3, number (total) (600 mg BID (N=6)): 1[1]
- Alkaline phosphatase increase, grade 3, number [causally related] (600 mg BID (N=6)): 1[1]
- Alkaline phosphatase increase, grade 4, number (600 mg BID (N=6)): 0
- Cholangitis, any grade, number (total) (600 mg BID (N=6)): 1 [1]
- Cholangitis, any grade, number [causally related] (600 mg BID (N=6)): 1 [1]
- Cholangitis, any grade, percent (600 mg BID (N=6)): 16.7%
- Cholangitis, grade 1–2, number (600 mg BID (N=6)): 0
- Cholangitis, grade 3, number (total) (600 mg BID (N=6)): 1 [1]
- Cholangitis, grade 3, number [causally related] (600 mg BID (N=6)): 1 [1]
- Cholangitis, grade 4, number (600 mg BID (N=6)): 0
- Constipation, any grade, number (total) (600 mg BID (N=6)): 4 [4]
